From ChEMBL document CHEMBL1135044, “Studies on the side-chain hydroxylation of ifosfamide and its bromo analogue” (Bioorg Med Chem Lett, 2002) come the findings set out here.

Data set [1] is filed under the species Mus musculus. In words: Maximum tolerated dose against L1210 leukemia in mice. The class given is functional. The essentials:
(§1)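 Sub-acute toxicity was tested in healthy, non-tumour-bearing CD2F1 females (12–16 weeks, 25–27 g), given a single ip injection or oral gavage and observed for 45 days. Mortality was pooled from 3–6 experiments, usually 4–7 dose levels, with ≥5 mice per group. Litchfield–Wilcoxon log-dose curves were fitted. LD50 (with 95% confidence limits) and LD5 (taken as MTD) were estimated graphically.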

Data set [2] in a line: Therapeutic index represented as LD50/ED50 was determined.
Data set [3] is described as follows: Dose required to kill 50% of healthy, non-tumour-bearing mice (LD50). The note with it: mouse, in vivo. In outline: as §1
Data set [4] is filed under the species Mus musculus. Nature of the data set: Effective dose that produce antitumor activity against L1210 leukemia in mice. The class given is functional. The essentials: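 CD2F1 mice were inoculated ip with 10^5 ascitic L1210 cells in PBS and given a single ip dose on day 3 (advanced disease), following NIH/NCI in vivo screening protocols. ILS was calculated as T/C × 100 − 100 from average survival times. ED50, the dose giving 50% ILS, was read graphically from least-squares dose–effect curves.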

A word on the MTD: it is the largest dose that counted as tolerated. A low value points to a narrow tolerated range. A word on the LD50: it is the dose at which mortality reaches 50%. A higher LD50 goes with a less toxic substance. For orientation: ED50 means the midpoint of the dose-response relation. Low values mean greater potency, high ones weaker potency. Turning to `O=[P@]1(NCCCl)OCCCN1CCBr`, the maximal tolerated dose (MTD) in data set [1] turned out to be 230 mg/kg. In addition, in data set [2], the TI stood at 13.6 Ratio. The same molecule displayed an LD50 in data set [3] of 289 mg/kg. In addition, in data set [4], the 50% effect level (ED50) was put at a dose of 21.3 mg/kg.
Molecule `[2H]C([2H])(CCl)N[P@]1(=O)OCCCN1C([2H])([2H])CBr` returned a maximal tolerated dose (MTD) in data set [1] of 196 mg/kg. This molecule came in with a TI in data set [2] of 17.7 Ratio. This molecule also registered an LD50 in data set [3] of 265 mg/kg. The ED50 in data set [4] amounted to 15 mg/kg.
`O=P1(NCCCl)OCCCN1CCBr` (stereo not drawn) returned an MTD in data set [1] of 236 mg/kg. The TI in data set [2] came out at 9.3 Ratio. This molecule also yielded an LD50 in data set [3] of 320 mg/kg. The ED50 in data set [4] came to 34.3 mg/kg.
As to `[2H]C([2H])(CCl)NP1(=O)OCCCN1C([2H])([2H])CCl` (stereo not drawn), the 50% effective dose (ED50) in data set [4] was 67.8 mg/kg.
Same read-out and setting: the same measure for `[2H]C([2H])(CCl)NP1(=O)OCCCN1C([2H])([2H])CBr` (stereo not drawn): 23.6 mg/kg.
Turning to `O=P1(NCCCl)OCCCN1CCCl` (stereo not drawn) [IFOSFAMIDE], the MTD in data set [1] came out at 518 mg/kg. In addition, the TI in data set [2] came out at 7.1 Ratio. This molecule also gave a 50% lethal dose (LD50) in data set [3] of 687 mg/kg. For the same molecule, it took a dose of 96.4 mg/kg to reach the 50% effect level in data set [4] (ED50).
